ChEMBL document CHEMBL3414463, “Discovery of potent and selective 8-fluorotriazolopyridine c-Met inhibitors” (J Med Chem, 2015)
pIC50: −log10 of the molar value.

What was measured:
Rattus norvegicus [1] = assay: Clearance in Sprague-Dawley rat at 0.25 mg/kg, iv; format: ADME, organism-based; set-up: dose 0.25 mg/kg, route intravenous; conditions: in vivo
[2] = Drug metabolism in monkey liver microsomes assessed as formation of (S)-2-(6-(1-(8-fluoro-6-(3-methylisoxazol-5-yl)-[1,2,4]triazolo[4,3-a]pyridin-3-yl)ethyl)quinolin-3-yloxy)ethanol in presence of NADPH by LC-MS/MS method; format: ADME, Macaca mulatta; conditions: rhesus monkey
Procedure, shortened: (§1)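 Compound incubated with NADPH in mouse, rat, dog, monkey or human liver microsomes. Metabolites were identified by accurate mass spectrometry and MS/MS, and selected ion chromatograms were used to build metabolite profiles.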

[3] = Oral bioavailability in Sprague-Dawley rat at 2 mg/kg; format: ADME, organism-based; conditions: in vivo
Procedure, shortened: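 Male Sprague-Dawley rats given 2.0 mg/kg orally in 2% (w/v) hydroxypropylmethylcellulose, 1% (w/v) Tween 80 in water, pH 2.2 (adjusted with HCl or MSA). Some inhibitors instead used 10% (v/v) dimethylacetamide in the same vehicle.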

Liver microsome [4] = assay: Unbound clearance rat liver microsomes at 1 uM in presence of NADPH by LC-MS/MS method; format: ADME
Procedure, shortened: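 Aliquots were taken at 0, 10, 20, 30 and 40 min, quenched with an equal volume of acetonitrile, centrifuged and analysed by LC/MS/MS.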

[5] = target: T1, Hepatocyte growth factor receptor (Homo sapiens, UniProt P08581); assay: Inhibition of recombinant c-Met kinase domain (unknown origin) incubated for 30 mins using gastrin peptide substrate by HTRF assay
Mus musculus [6] = assay: Inhibition of human recombinant HGF-stimulated c-Met autophosphorylation in Balb/c mouse assessed as relative phospho c-Met level at 10 mg/kg, po administered as single dose and measured 6 hrs before mouse sacrifice by electrochemiluminescence immunoassay; format: functional; set-up: scale not given: the % may be the effect or the level left
Procedure, shortened: (§2)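 Mice received a single 10 mg/kg oral dose. Human recombinant HGF (12 μg) was given IV at 1, 3, 6, 9, 12 or 24 h postdose, and liver was harvested 5 min later. Liver phospho-c-Met was measured by electrochemiluminescent immunoassay. Mean ± SD, n = 3; ANOVA with Bonferroni/Dunn test versus HGF control.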

Liver microsome [7] = assay: Drug metabolism in dog liver microsomes assessed as formation of (S)-2-(6-(1-(8-fluoro-6-(3-methylisoxazol-5-yl)-[1,2,4]triazolo[4,3-a]pyridin-3-yl)ethyl)quinolin-3-yloxy)ethanol in presence of NADPH by LC-MS/MS method; format: ADME, Canis lupus familiaris; procedure, shortened: as §1
[8] = Drug metabolism in mouse liver microsomes assessed as formation of (S)-2-(6-(1-(8-fluoro-6-(3-methylisoxazol-5-yl)-[1,2,4]triazolo[4,3-a]pyridin-3-yl)ethyl)quinolin-3-yloxy)ethanol in presence of NADPH by LC-MS/MS method; format: ADME; procedure, shortened: as §1
Liver microsome [9] = assay: Drug metabolism in human liver microsomes assessed as formation of (S)-2-(6-(1-(8-fluoro-6-(3-methylisoxazol-5-yl)-[1,2,4]triazolo[4,3-a]pyridin-3-yl)ethyl)quinolin-3-yloxy)acetic acid in presence of NADPH by LC-MS/MS method; format: ADME; procedure, shortened: as §1
Liver microsome [10] = assay: Drug metabolism in dog liver microsomes assessed as formation of (S)-2-(6-(1-(8-fluoro-6-(3-methylisoxazol-5-yl)-[1,2,4]triazolo[4,3-a]pyridin-3-yl)ethyl)quinolin-3-yloxy)acetic acid in presence of NADPH by LC-MS/MS method; format: ADME, Canis lupus familiaris; procedure, shortened: as §1
Mus musculus [11] = assay: Inhibition of human recombinant HGF-stimulated c-Met autophosphorylation in Balb/c mouse assessed as relative phospho c-Met level at 10 mg/kg, po administered as single dose and measured 3 hrs before mouse sacrifice by electrochemiluminescence immunoassay; format: functional; set-up: scale not given: the % may be the effect or the level left; procedure, shortened: as §2
Mus musculus [12] = assay: Inhibition of human recombinant HGF-stimulated c-Met autophosphorylation in Balb/c mouse assessed as relative phospho c-Met level at 10 mg/kg, po administered as single dose and measured 24 hrs before mouse sacrifice by electrochemiluminescence immunoassay; format: functional; set-up: scale not given: the % may be the effect or the level left; procedure, shortened: as §2
Mus musculus [13] = assay: Inhibition of human recombinant HGF-stimulated c-Met autophosphorylation in Balb/c mouse assessed as relative phospho c-Met level at 10 mg/kg, po administered as single dose and measured 1 hr before mouse sacrifice by electrochemiluminescence immunoassay; format: functional; set-up: scale not given: the % may be the effect or the level left; procedure, shortened: as §2
Mus musculus [14] = assay: Inhibition of human recombinant HGF-stimulated c-Met autophosphorylation in Balb/c mouse assessed as relative phospho c-Met level at 10 mg/kg, po administered as single dose and measured 12 hrs before mouse sacrifice by electrochemiluminescence immunoassay; format: functional; set-up: scale not given: the % may be the effect or the level left; procedure, shortened: as §2
[15] = Volume of distribution at steady state in Sprague-Dawley rat at 0.25 mg/kg, iv; format: ADME, organism-based; set-up: dose 0.25 mg/kg, route intravenous; conditions: in vivo, read-out: Vdss
Procedure, shortened: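 Male Sprague-Dawley rats were given a single IV dose of 0.25 mg/kg. The vehicle was DMSO, or for some compounds 20% (w/v) hydroxypropyl β-cyclodextrin in water adjusted to pH 3.5 with MSA. NC marks cases where the terminal disposition rate constant could not be characterized for lack of slope.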

[16] = Half life in Sprague-Dawley rat at 0.25 mg/kg, iv; format: ADME, organism-based; set-up: dose 0.25 mg/kg, route intravenous; conditions: in vivo
Mus musculus [17] = assay: Inhibition of human recombinant HGF-stimulated c-Met autophosphorylation in Balb/c mouse assessed as relative phospho c-Met level at 10 mg/kg, po administered as single dose and measured 9 hrs before mouse sacrifice by electrochemiluminescence immunoassay; format: functional; set-up: scale not given: the % may be the effect or the level left; procedure, shortened: as §2
Liver microsome [18] = assay: Drug metabolism in rat liver microsomes assessed as formation of (S)-2-(6-(1-(8-fluoro-6-(3-methylisoxazol-5-yl)-[1,2,4]triazolo[4,3-a]pyridin-3-yl)ethyl)quinolin-3-yloxy)acetic acid in presence of NADPH by LC-MS/MS method; format: ADME; procedure, shortened: as §1
[19] = Drug metabolism in mouse liver microsomes assessed as formation of (S)-2-(6-(1-(8-fluoro-6-(3-methylisoxazol-5-yl)-[1,2,4]triazolo[4,3-a]pyridin-3-yl)ethyl)quinolin-3-yloxy)acetic acid in presence of NADPH by LC-MS/MS method; format: ADME; procedure, shortened: as §1
Liver microsome [20] = assay: Drug metabolism in human liver microsomes assessed as formation of (S)-2-(6-(1-(8-fluoro-6-(3-methylisoxazol-5-yl)-[1,2,4]triazolo[4,3-a]pyridin-3-yl)ethyl)quinolin-3-yloxy)ethanol in presence of NADPH by LC-MS/MS method; format: ADME; procedure, shortened: as §1
[21] = Drug metabolism in monkey liver microsomes assessed as formation of (S)-2-(6-(1-(8-fluoro-6-(3-methylisoxazol-5-yl)-[1,2,4]triazolo[4,3-a]pyridin-3-yl)ethyl)quinolin-3-yloxy)acetic acid in presence of NADPH by LC-MS/MS method; format: ADME, Macaca mulatta; conditions: rhesus monkey; procedure, shortened: as §1
Liver microsome [22] = assay: Drug metabolism in rat liver microsomes assessed as formation of (S)-2-(6-(1-(8-fluoro-6-(3-methylisoxazol-5-yl)-[1,2,4]triazolo[4,3-a]pyridin-3-yl)ethyl)quinolin-3-yloxy)ethanol in presence of NADPH by LC-MS/MS method; format: ADME; procedure, shortened: as §1
Rattus norvegicus [23] = assay: AUC (0 to infinity) in Sprague-Dawley rat at 0.25 mg/kg, iv; format: ADME, organism-based, Plasma; set-up: dose 0.25 mg/kg, route intravenous, time infinity; conditions: in vivo
[24] = target: T1, Hepatocyte growth factor receptor; assay: Inhibition of HGF-stimulated c-Met autophosphorylation in serum starved human PC3 cells pre-incubated for 1 hr followed by human recombinant HGF stimulation for 10 mins by quantitative electrochemiluminescence immunoassay; format: cell-based, PC-3
Procedure, shortened: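 Serum-starved PC-3 cells (plated in high-glucose DMEM/10% FBS, then 16 h in low-glucose DMEM with 0.1% BSA) were treated with a 10-point inhibitor dilution for 1 h at 37 °C. Cells were then stimulated with 200 ng/mL recombinant human HGF for 10 min and lysed. Phospho-c-Met was captured with biotinylated anti-c-Met and 4G10 by electrochemiluminescence. IC50, n ≥ 2.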

[25] = Drug level in monkey liver microsomes treated with 5-(8-Fluoro-3-(1-(3-methoxyquinolin-6-yl)ethyl)[1,2,4]-triazolo[4,3-a]pyridin-6-yl)-3-methylisoxazole assessed as compound formation in presence of NADPH by LC-MS/MS method; format: ADME, Macaca mulatta; conditions: rhesus monkey; procedure, shortened: as §1
Liver microsome [26] = assay: Drug level in human liver microsomes treated with 5-(8-Fluoro-3-(1-(3-methoxyquinolin-6-yl)ethyl)[1,2,4]-triazolo[4,3-a]pyridin-6-yl)-3-methylisoxazole assessed as compound formation in presence of NADPH by LC-MS/MS method; format: ADME; procedure, shortened: as §1

T1 sequence (P08581 whole entry, the tested form may be a part): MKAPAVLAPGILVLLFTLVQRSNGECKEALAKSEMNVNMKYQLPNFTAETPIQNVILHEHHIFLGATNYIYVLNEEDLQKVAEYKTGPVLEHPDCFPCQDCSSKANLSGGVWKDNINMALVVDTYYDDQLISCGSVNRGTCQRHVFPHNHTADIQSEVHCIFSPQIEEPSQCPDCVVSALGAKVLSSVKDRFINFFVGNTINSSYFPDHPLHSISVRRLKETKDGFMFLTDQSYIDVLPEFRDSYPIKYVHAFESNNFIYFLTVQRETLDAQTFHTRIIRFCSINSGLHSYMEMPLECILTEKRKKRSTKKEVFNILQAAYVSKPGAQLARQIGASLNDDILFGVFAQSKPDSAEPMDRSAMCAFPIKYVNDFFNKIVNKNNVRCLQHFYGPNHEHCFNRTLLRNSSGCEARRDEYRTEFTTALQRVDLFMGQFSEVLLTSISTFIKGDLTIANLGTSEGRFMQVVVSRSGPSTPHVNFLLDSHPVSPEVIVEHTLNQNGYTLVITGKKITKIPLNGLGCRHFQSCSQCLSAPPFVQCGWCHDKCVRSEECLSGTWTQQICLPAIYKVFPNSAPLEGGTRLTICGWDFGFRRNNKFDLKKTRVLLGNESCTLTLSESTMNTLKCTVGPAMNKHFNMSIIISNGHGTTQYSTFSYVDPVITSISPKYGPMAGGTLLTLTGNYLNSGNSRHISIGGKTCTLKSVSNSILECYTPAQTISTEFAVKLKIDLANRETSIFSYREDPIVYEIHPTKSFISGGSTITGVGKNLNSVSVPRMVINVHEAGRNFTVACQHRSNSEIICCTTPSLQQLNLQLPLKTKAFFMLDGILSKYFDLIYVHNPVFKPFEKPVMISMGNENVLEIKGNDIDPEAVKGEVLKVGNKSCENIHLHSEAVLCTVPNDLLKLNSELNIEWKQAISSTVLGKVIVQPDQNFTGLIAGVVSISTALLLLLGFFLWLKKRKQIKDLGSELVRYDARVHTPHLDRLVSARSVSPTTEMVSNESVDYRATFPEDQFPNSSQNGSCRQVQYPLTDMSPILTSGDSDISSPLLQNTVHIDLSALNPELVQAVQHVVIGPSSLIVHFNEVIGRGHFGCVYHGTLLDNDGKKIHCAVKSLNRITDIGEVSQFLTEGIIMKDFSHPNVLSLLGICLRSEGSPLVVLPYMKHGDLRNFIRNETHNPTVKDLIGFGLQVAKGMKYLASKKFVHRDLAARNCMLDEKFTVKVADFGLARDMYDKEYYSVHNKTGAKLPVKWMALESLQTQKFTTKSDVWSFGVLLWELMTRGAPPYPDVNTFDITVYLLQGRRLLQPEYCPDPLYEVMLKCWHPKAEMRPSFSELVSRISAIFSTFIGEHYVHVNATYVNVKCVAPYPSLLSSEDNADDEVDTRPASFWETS

Compound: COCCOc1cnc2ccc([C@H](C)c3nnc4c(F)cc(-c5cc(C)no5)cn34)cc2c1
- CL (Rattus norvegicus [1]): 9.5 mL/min/kg
- Drug metabolism [2]: metabolite_detected
- bioavailability [3]: 46%
- CL free (Liver microsome [4]): 417 mL/min/kg
- pIC50 [5]: 9.00
- Activity (Mus musculus [6]): 94%
- Drug metabolism (Liver microsome [7]): metabolite_detected
- Drug metabolism [8]: metabolite_detected
- Drug metabolism (Liver microsome [9]): metabolite_detected
- Drug metabolism (Liver microsome [10]): metabolite_detected
- Activity (Mus musculus [11]): 99%
- Activity (Mus musculus [12]): 27%
- Activity (Mus musculus [13]): 96%
- Activity (Mus musculus [14]): 47%
- Vd [15]: 4.9 L/kg
- half-life [16]: 4.2 h
- Activity (Mus musculus [17]): 64%
- Drug metabolism (Liver microsome [18]): metabolite_detected
- Drug metabolism [19]: metabolite_detected
- Drug metabolism (Liver microsome [20]): metabolite_detected
- Drug metabolism [21]: metabolite_detected
- Drug metabolism (Liver microsome [22]): metabolite_detected
- AUC (Rattus norvegicus [23]): 3.1 µM·h
- pIC50 [24]: 8.30

Compound: COc1cnc2ccc([C@H](CO)c3nnc4c(F)cc(-c5cc(C)no5)cn34)cc2c1
- Drug metabolism [25]: metabolite_detected
- Drug metabolism (Liver microsome [26]): metabolite_detected
